In ChEMBL document CHEMBL4513216, “Probing the Open Global Health Chemical Diversity Library for Multistage-Active Starting Points for Next-Generation Antimalarials” (ACS Infect Dis, 2020):

Assay: Toxicity liver stage against HepG2, at 10uM
Assay type: cell-based
Design: test concentration 10 uM, cell line HepG2-A16-CD81EGFP
Details: human, HepG2-A16-CD81EGFP cells; read-out: INHIBITION
Outline: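 Uninfected HepG2-A16-CD81EGFP cells, 3 × 10^3 per well, 1536-well, plated on prespotted compound at 10 μM final, parasite-free screening media added to match infected plates; puromycin 10 μM positive, DMSO 0.5% negative; run in parallel with 48 h PbLuc assay at 37 °C, 5% CO2; viability by CellTiter-Glo luminescence, normalized to controls.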

Row | Structure (SMILES) | cytotoxicity at 10 µM [%]
1 | Cn1c(=O)c2cc(C(=O)NCCc3ccccc3)ccc2n(C)c1=O | -13.8
2 | Cc1noc(C)c1CNCc1nn(-c2ccccc2)c2c1CCC2 | 1.83
3 | CC(=O)N1CCC(N2CCN3C(=O)N(c4ccccc4)C[C@H]3C2)CC1 | 1.35
4 | CCN(CC)C(=O)CC[C@@H]1CNC(=O)[C@@H]2C[C@H](NC(=O)C3CC3)CN12 | 5.76
5 | Cc1nnc(C2CCN(C(=O)c3ccc(-n4cccc4)cc3)CC2)s1 | 6.4
6 | O=C1COc2ccc(Br)cc2CN1CC1CC1 | -3.46
7 | Cc1noc(C2CCC3(CCN(C(=O)c4ccn(C)n4)CC3)O2)n1 (stereo unspecified) | 7.57
8 | Cn1cc(CN2CCC(F)(F)C3(CCN(c4cccc(F)c4)C3)C2)cn1 (stereo unspecified) | 45.9
9 | O=C(NCc1ccco1)[C@@H]1C[C@H]2OCC[C@H]2N(c2ncc(F)cn2)C1 | -0.113
10 | CC1(C)CC(=O)c2cnc3nc(N4CCCC4)[nH]c(=O)c3c2C1 | -2
11 | Cn1cnnc1S(=O)(=O)C1CCN(S(=O)(=O)c2c(Cl)cccc2Cl)CC1 | -14.2
12 | CC(C)NC(=O)c1sccc1N(C)S(=O)(=O)c1ccc(Cl)cc1 | 9.22
13 | O=C1CC2(CCN(S(=O)(=O)c3cccs3)C2)CN1c1ccccc1 (stereo unspecified) | 5.08
14 | Cc1nc(CN2C(=O)C[C@@H]3[C@@H]2CCN3C(=O)C2CCOCC2)cs1 | -10.8
15 | C[C@H]1C[C@@H]2CCN(C(=O)c3ccncn3)C[C@H]2O1 | -18.4
16 | COCC(=O)NCCn1nc(-c2cc(C)oc2C)ccc1=O | -1.74
17 | O=C(NC[C@]1(O)CCN(Cc2ccsc2)C[C@H]1O)c1c[nH]cn1 | 0.514
18 | Cc1noc(C)c1C(=O)N[C@@H]1CC[C@@H](Oc2ccccc2)[C@@H]1O | 0.395
19 | CS(=O)(=O)N1CCCCC1c1ccc(Nc2cnccn2)nc1 (stereo unspecified) | 6.39
20 | Cn1ccnc1CNC(=O)CCc1cccc(F)c1 | 0.293
21 | CN(C)c1ncc(I)c(C2CCCCN2C)n1 (stereo unspecified) | 1.74
22 | O=C(NCc1ccc2c(c1)OCO2)[C@@H]1C=CCN1c1ncccn1 | 0.146
23 | Cc1cc(C)nc(Nc2ccc(C3CCCCN3)cn2)n1 (stereo unspecified) | 11.7

Row | Structure (SMILES) | cytotoxicity at 10 µM [%]
24 | CC(=O)N[C@@H]1CN(S(=O)(=O)c2ccc(Cl)cc2)C[C@H]1O | 7.03
25 | NC(=O)C1(Cc2ccc(-c3ccccc3)cc2)CCCNC1 (stereo unspecified) | 0.772
26 | CCNC(=O)C1(Cc2ccc(-c3ccccc3)cc2)CCCNC1 (stereo unspecified) | -3.73
27 | COCCS(=O)(=O)Nc1cc(Cl)ccn1 | 2.62
28 | CC(NC1(CNS(C)(=O)=O)CCOCC1)c1ccccc1 (stereo unspecified) | 6.72
29 | CNC(=O)C(CC(C)C)NC(=O)c1cccc(-c2n[nH]c(C)n2)c1 (stereo unspecified) | 9.04
30 | COc1ccc(Br)cc1CC(=O)Nc1cc(C)n[nH]1 | -0.405
31 | Cc1ccc(S(=O)(=O)N2CC(C)Oc3ncccc32)c(C)c1 (stereo unspecified) | 5.35
32 | O=C(Nc1cccnc1-n1cncn1)C1CCC1 | -4.32
33 | CN(C(=O)NCC1(CN2CCOCC2)CCCCC1)C1CC1 | -1.91
34 | Cn1cc(-c2nc(CN3CCOC(Cn4cccn4)C3)cs2)cn1 (stereo unspecified) | -4.04
35 | Cc1nc(C2(NCC(=O)NC(=O)NCC(F)(F)F)CCCCC2)no1 | 18.4
36 | COc1c(C2CCCN2C(=O)c2cnn(C)c2C2CC2)c(C)nn1C (stereo unspecified) | -2.43
37 | Cc1ccccc1S(=O)(=O)CCOC(C)C | 0.456
38 | Cn1cc(CNc2ccc(F)c(N3CCCS3(=O)=O)c2)cn1 | -12.8
39 | CN(CCN1CCOCC1)C(=O)C1(c2ccc(F)cc2F)CCC1 | -6.68
40 | Cc1ccc(OC(C)CNC(=O)c2c[nH]nn2)cc1 (stereo unspecified) | -0.0422
41 | FC(F)(F)c1ccnc(N2CCCN(C3CCOCC3)CC2)c1 | -7.49
42 | CCN(C(=O)CN1CCCC1c1ccc(OC)cc1)c1ccccc1C (stereo unspecified) | 0.623
43 | CC(=O)N1CCc2ccc(S(=O)(=O)N3CCCCC3C)cc21 (stereo unspecified) | -10.3
44 | NS(=O)(=O)CCNC(=O)c1cc2cccc(F)c2o1 | 2.46
45 | COc1ccccc1CC(C)(C)NC(=O)CN(C)C(C)C | 3.04
46 | CC(C)(C)CC(=O)NCC(=O)NCC(O)c1ccc2ccccc2c1 (stereo unspecified) | 9.73

Row | Structure (SMILES) | cytotoxicity at 10 µM [%]
47 | CN(C(=O)Nc1ccccn1)C1CCCN(c2ccccc2)C1=O (stereo unspecified) | -6.63
48 | Cc1cc(C)nc(NC2CCOC3(CCCC3)C2)n1 (stereo unspecified) | 7.93
49 | CCN(C(=O)CN(CC(N)=O)C(C)C)C1=CCCC1 | 14.1
50 | COCCCN1CCCN(C(C)C(=O)Nc2ccnn2C(C)C)CC1 (stereo unspecified) | -8.8
51 | CC(NCC1=Cc2cc(Cl)ccc2OC1)c1nnc2n1CCCC2 (stereo unspecified) | -11.4
52 | Cc1nn(C)c(N(C)C)c1CNCC(O)COc1ccc(F)cc1 (stereo unspecified) | 0.769
53 | CCOCCN1CCN(Cc2nnc(C3CC3)o2)CC1CC (stereo unspecified) | -5.67
54 | CC(C)C1CN(C(=O)c2ccc(C(N)=O)cc2)CCS1 (stereo unspecified) | -4.03
55 | Cn1cc(CCNC(=O)NC2CCS(=O)(=O)C2)cn1 (stereo unspecified) | -12.9
56 | COc1ccc(C2CCCN2C(=O)NCCNc2ncccn2)cc1 (stereo unspecified) | -8.18
57 | Cc1ccc(C(=O)O)cc1S(=O)(=O)Nc1nn(-c2ccccc2)cc1C | -8.84
58 | Cc1nn(C)c(C)c1C1CCCN1C(=O)c1ccc(Cl)o1 (stereo unspecified) | -5.15
59 | FC(F)(F)CCc1ccnc(N2CCN(Cc3ccncc3)CC2)n1 | -21.2
60 | Cc1nc(N(C)C)ncc1C(=O)NCCc1csc(-c2ccncc2)n1 | 1.39
61 | CCC(=O)Nc1cccc(OCC(=O)N(C)Cc2cc(COC)[nH]n2)c1 | 1.79
62 | O=C(NC1CCCN(CCc2ccccc2)C1)c1cnccn1 (stereo unspecified) | 7.95
63 | COc1cccc2c1OCC(C(=O)N1CCSCC1)C2 (stereo unspecified) | 1.88
64 | CC1c2cccn2CCN1C(=O)CCc1nc(-c2ccccc2)no1 (stereo unspecified) | 0.45
65 | O=S(=O)(NC1CCCN(c2ncccn2)C1)N1CCCCCC1 (stereo unspecified) | 12.7
66 | C[C@@H]1CN(C(=O)c2ccc(=O)[nH]c2)CC[C@@]1(O)C1CCOCC1 | -1.59
67 | Fc1cccc(C2(CNC3CCSC3)CCOCC2)c1 (stereo unspecified) | -1.86
68 | O=c1cc(C2CCNCC2)nc(CCc2ccccn2)[nH]1 | -0.226
69 | CCn1c(C2CCN(C(=O)CCc3cc(Cl)no3)CC2)nn(C)c1=O | -7.09

Row | Structure (SMILES) | cytotoxicity at 10 µM [%]
70 | CSc1ccccc1C(C(=O)O)N(C)CC1CCOCC1 (stereo unspecified) | 4.93
71 | O=C(NCc1cc2n(n1)CCCNC2)c1cn2cc(Cl)ccc2n1 | -10.1
72 | CN(C)C(=O)N1CCN(Cc2nc3ccccc3[nH]2)[C@H]2CS(=O)(=O)C[C@H]21 | -150
73 | Cc1cc(C[C@@H]2COC[C@@H]2NC(=O)Cn2c(=O)oc3ccccc32)on1 | -14
74 | CN(Cc1ccc(F)cc1)[C@@H]1CN(C(=O)c2cccs2)C[C@H]1O | 3.92
75 | Cc1ccc(F)cc1S(=O)(=O)Nc1ccc2c(C(=O)O)c[nH]c2c1 | -3.53
76 | CN(Cc1ccco1)C(=O)CN1CCOC(Cn2cncn2)C1 (stereo unspecified) | -7.36
77 | CCc1c(C(=O)N2CCN(c3cnccn3)CC2)cnn1C(C)(C)C | -13
78 | O=C(c1cc(C2CC2)[nH]n1)N1CCN(Cc2ccncc2)CC1 | -10.9
79 | CC1COCCN1Cc1nc(-c2ccc(F)cc2)no1 (stereo unspecified) | -9.4
80 | CC(C)c1cnc(CN2CCCC(c3cc(C(N)=O)[nH]n3)C2)o1 (stereo unspecified) | -13.5
81 | CCC1c2ccsc2CCN1C(=O)NCCc1ccccn1 (stereo unspecified) | -12.4
82 | CCC1c2ccsc2CCN1C(=O)NCc1ccc(C)nc1 (stereo unspecified) | -3.75
83 | Cc1nc(C)c(CC(=O)Nc2nnc(C3CC3)s2)c(=O)[nH]1 | -11.2
84 | Fc1ccc(-c2nc(CN3CCCCC3Cn3cncn3)co2)cc1 (stereo unspecified) | -8.18
85 | CCc1nc(CN2CCOC(Cn3nc(C)cc3C)C2)no1 (stereo unspecified) | 4.36
86 | O=C(CCc1ccc2c(c1)OCO2)N1CCCCC1Cn1cccn1 (stereo unspecified) | -17.2
87 | Cc1cnn(CC2CCCCN2C(=O)c2cccc(C(N)=O)c2)c1 (stereo unspecified) | -0.775
88 | Cc1cnn(CC2CCCCN2C(=O)c2ccc(CN(C)C)cc2)c1 (stereo unspecified) | -11.4
89 | Cc1cn2c(n1)CCC(NC(=O)c1cncnc1C)C2 (stereo unspecified) | -3.56
90 | CCc1nc(C2CCCN2Cc2nnc(CC)o2)no1 (stereo unspecified) | -5.36
91 | O=C(CN1CCN(c2ccc3nncn3n2)CC1)NC1CCCC1 | -33.9
92 | CCn1cnnc1CNC(=O)N1CCN(c2cccs2)CC1 | -2.07

Row | Structure (SMILES) | cytotoxicity at 10 µM [%]
93 | COc1ccc(CC(=O)N2CCc3nnc(N(C)C)cc3C2)cc1F | -9.5
94 | CCOCC(O)CN1CCN(C(=O)c2ccccc2Cl)CC1 (stereo unspecified) | -1.96
95 | Cc1cc(C2CCCN(CCc3ccccn3)C2)n[nH]1 (stereo unspecified) | -10.4
96 | O=C(c1ccn(-c2cccc(Cl)c2)n1)N1CCN(C2CC2)CC1 | -7.03
97 | Cc1cc(C(=O)NCc2ccc(N3CCCC(C(N)=O)C3)cc2)no1 (stereo unspecified) | -3.37
98 | CC(Cc1ccco1)NC(=O)Nc1cnn(CC(N)=O)c1 (stereo unspecified) | 7.82
99 | O=C(NCCn1ccnc1)NCC(c1ccco1)N1CCCCC1 (stereo unspecified) | 3.44
100 | CC(C)n1c(=O)c2ccccc2n(CCN(C)C)c1=O | 0.616
101 | CN(C)CCCN(Cc1ccco1)Cc1ccnn1C1CCCCO1 (stereo unspecified) | -2.52
102 | CCN(CC)CC1CN(CCc2ccccc2)Cc2nccn2C1 (stereo unspecified) | -9.61
103 | OC(CN1CCN(Cc2ccc(F)cc2)CC1)C1CC1 (stereo unspecified) | -23.4
104 | CNC(C(=O)OC)c1cc(F)ccc1F (stereo unspecified) | -1.07
105 | CN(C)CC(=O)N1CC2(CCN(C(=O)Nc3ccccc3)C2)C1 | 4.17
106 | CN(C)C(=O)CO[C@H]1CN(Cc2ccsc2)[C@@H]2COC[C@H]12 | 8.44
107 | O=C(CN1CCC[C@@H]1C(=O)O)NCCOc1cccc(C(F)(F)F)c1 | -1.7
108 | NCC1CCCCN1C(=O)Cc1cccc(Br)c1 (stereo unspecified) | 0.907
109 | NCC1CCCCN1C(=O)Cc1ccc(F)c(F)c1 (stereo unspecified) | -1.5
110 | O=C(c1cnccn1)N1CCOCC2(CCN(C3CCOCC3)C2)C1 (stereo unspecified) | -7.94
111 | Cc1cc(CN2CCO[C@H]3[C@H](OCc4csc(C)n4)CC[C@@H]32)no1 | 5.86
